Assay results as given in ChEMBL document CHEMBL4152387, “Discovery of a Potent Grp94 Selective Inhibitor with Anti-Inflammatory Efficacy in a Mouse Model of Ulcerative Colitis” (J Med Chem, 2018).

Experiments:
[1] = Inhibition of FITC-geldanamycin binding to dog GST-tagged GRP94 N41 deletion mutant (69 to 337 residues) expressed in Escherichia coli BL21star (DE3) after 4 hrs by GM-FITC-based FP assay; set-up: species or system Canis lupus familiaris
[2] = target: T1, Heat shock protein HSP 90-alpha (Homo sapiens, UniProt P07900); assay: Inhibition of FITC-geldanamycin binding to human His-tagged HSP90alpha N-terminal domain (1 to 236 residues) expressed in Escherichia coli BL21star (DE3) at 100 uM after 4 hrs by FP assay relative to control
In short: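 Hsp90αN (15 nM final) with GM-FITC (6 nM final) and compound in HEPES/KCl/MgCl2 buffer pH 7.4 with NP40, DTT, BGG; 4 h at 4 °C in dark; FP at ex 485/em 535 nm; inhibition computed against GM-FITC-only and protein-plus-probe controls; n = 3.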

Canis lupus familiaris = species: Canis lupus familiaris; assay: Inhibition of FITC-geldanamycin binding to dog GST-tagged GRP94 N41 deletion mutant (69 to 337 residues) expressed in Escherichia coli BL21star (DE3) at 100 uM after 4 hrs by FP assay relative to control
[3] = target: T1, Heat shock protein HSP 90-alpha; assay: Inhibition of human recombinant HSP90alpha expressed in Escherichia coli by fluorescence polarization assay
Homo sapiens = species: Homo sapiens; assay: Selectivity ratio of IC50 for inhibition of human recombinant HSP90alpha expressed in Escherichia coli by fluorescence polarization assay to IC50 for inhibition of GRP94 (unknown origin)
Endoplasmin [4] = target: Endoplasmin (Homo sapiens, UniProt P14625); assay: Binding affinity to GRP94 N-domain (unknown origin)
Endoplasmin [5] = target: Endoplasmin (Canis lupus familiaris, UniProt P41148); assay: Inhibition of FITC-geldanamycin binding to canine GRP94 incubated for 5 hrs by fluorescence polarization assay
[6] = target: T1, Heat shock protein HSP 90-alpha; assay: Inhibition of FITC-geldanamycin binding to HSP90alpha (unknown origin) incubated for 5 hrs by fluorescence polarization assay

Chain of Endoplasmin (Canis lupus familiaris, UniProt P41148) (P41148 whole entry): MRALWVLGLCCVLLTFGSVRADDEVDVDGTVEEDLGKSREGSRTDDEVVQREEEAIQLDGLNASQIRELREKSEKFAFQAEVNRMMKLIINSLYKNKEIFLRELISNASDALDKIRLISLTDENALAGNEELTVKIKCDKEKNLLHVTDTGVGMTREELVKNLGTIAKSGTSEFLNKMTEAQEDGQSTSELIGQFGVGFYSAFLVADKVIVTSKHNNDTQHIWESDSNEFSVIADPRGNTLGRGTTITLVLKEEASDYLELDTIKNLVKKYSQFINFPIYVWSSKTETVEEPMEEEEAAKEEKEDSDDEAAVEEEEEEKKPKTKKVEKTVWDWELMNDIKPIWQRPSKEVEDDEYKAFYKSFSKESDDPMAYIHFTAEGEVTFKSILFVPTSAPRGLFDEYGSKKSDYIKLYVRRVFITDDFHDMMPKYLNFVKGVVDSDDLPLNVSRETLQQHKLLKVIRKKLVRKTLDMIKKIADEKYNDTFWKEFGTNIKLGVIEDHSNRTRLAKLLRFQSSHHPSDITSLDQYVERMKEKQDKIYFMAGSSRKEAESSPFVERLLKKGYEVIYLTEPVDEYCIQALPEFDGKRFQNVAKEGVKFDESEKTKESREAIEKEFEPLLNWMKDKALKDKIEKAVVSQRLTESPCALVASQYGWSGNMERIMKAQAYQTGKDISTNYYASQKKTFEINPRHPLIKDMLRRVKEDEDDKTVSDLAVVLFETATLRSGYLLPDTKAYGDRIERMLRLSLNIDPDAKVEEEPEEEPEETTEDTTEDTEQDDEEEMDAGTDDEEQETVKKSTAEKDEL
Chain of Endoplasmin (Homo sapiens, UniProt P14625) (P14625 whole entry): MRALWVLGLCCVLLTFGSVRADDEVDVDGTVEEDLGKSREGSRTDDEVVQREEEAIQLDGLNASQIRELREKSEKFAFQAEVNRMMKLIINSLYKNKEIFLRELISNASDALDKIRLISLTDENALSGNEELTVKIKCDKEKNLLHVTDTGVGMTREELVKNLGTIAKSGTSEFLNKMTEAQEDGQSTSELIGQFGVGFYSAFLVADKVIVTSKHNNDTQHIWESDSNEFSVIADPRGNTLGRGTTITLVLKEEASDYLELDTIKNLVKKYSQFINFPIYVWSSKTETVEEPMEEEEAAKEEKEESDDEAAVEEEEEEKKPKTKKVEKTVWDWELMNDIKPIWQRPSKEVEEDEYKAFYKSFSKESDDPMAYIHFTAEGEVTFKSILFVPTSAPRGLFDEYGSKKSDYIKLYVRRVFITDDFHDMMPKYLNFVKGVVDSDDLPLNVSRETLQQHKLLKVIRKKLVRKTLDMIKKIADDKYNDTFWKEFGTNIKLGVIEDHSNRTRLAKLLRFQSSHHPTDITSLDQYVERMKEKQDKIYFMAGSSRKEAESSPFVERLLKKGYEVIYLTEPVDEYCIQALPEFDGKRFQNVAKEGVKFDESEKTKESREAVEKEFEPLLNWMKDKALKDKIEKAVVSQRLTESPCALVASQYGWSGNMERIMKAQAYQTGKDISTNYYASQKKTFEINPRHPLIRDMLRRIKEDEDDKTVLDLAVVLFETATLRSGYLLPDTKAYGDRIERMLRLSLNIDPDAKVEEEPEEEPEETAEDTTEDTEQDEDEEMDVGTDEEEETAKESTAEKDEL

SMILES | IC50 [1] | inhibition (INH) [2] | inhibition (Canis lupus familiaris) | Kd (Endoplasmin [5]) | Kd [6] | IC50 [3] | Ratio IC50 (Homo sapiens) | IC50 (Endoplasmin [4])
CC(C)c1ccc(-c2ccc(NC3CCN(C(=O)CCN)CC3)c(C(N)=O)c2)cc1 | 220 nM | Not Active | 96% | – | – | – | – | –
CCCc1ccc(-c2ccc(N[C@H]3CC[C@H](O)CC3)c(C(N)=O)c2)cc1 | 53 nM | Not Active | 100% | – | – | – | – | –
NC(=O)c1cc(-c2ccccc2)ccc1N[C@H]1CC[C@H](O)CC1 | 2770 nM | Not Active | 93% | – | – | – | – | –
C#CCCCn1cnc(N)c2nc(Sc3ccc(C)cc3C)nc1-2 | – | – | – | – | – | > 250000 nM | > 21 | 11800 nM
NC(=O)c1cc(-c2ccc(-n3cccc3)cc2)ccc1N[C@H]1CC[C@H](O)CC1 | – | Not Active | 0% | – | – | – | – | –
COC(=O)c1c(O)cc(O)c(Cl)c1CCC(=O)NC1=CC(=O)C(OC)=CC1=O | – | – | – | 520 nM | 870 nM | – | – | –
CC(C)c1ccc(-c2ccc(N[C@H]3CCOC3)c(C(N)=O)c2)cc1 | 130 nM | Not Active | 95% | – | – | – | – | –
CC(N)C(=O)N1CCC(Nc2ccc(-c3ccc(C(C)C)cc3)cc2C(N)=O)CC1 (centres undefined) | 370 nM | Not Active | 88% | – | – | – | – | –
NC(=O)c1cc(-c2ccc3ccccc3c2)ccc1N[C@H]1CC[C@H](O)CC1 | 12600 nM | Not Active | 75% | – | – | – | – | –
CC[C@H](C)[C@H](N)C(=O)N1CCC(Nc2ccc(-c3ccc(C(C)C)cc3)cc2C(N)=O)CC1 | 470 nM | Not Active | 92% | – | – | – | – | –
Cc1cc(C)cc(-c2ccc(N[C@H]3CC[C@H](O)CC3)c(C(N)=O)c2)c1 | 19700 nM | Not Active | 72% | – | – | – | – | –
NC(=O)c1cc(-c2cccc3ccccc23)ccc1N[C@H]1CC[C@H](O)CC1 | – | Not Active | 0% | – | – | – | – | –
CC(C)(C)c1ccc(-c2ccc(N[C@H]3CC[C@H](O)CC3)c(C(N)=O)c2)cc1 | 790 nM | Not Active | 100% | – | – | – | – | –

More lines, in order of falling IC50 [1], values ahead:

IC50 [1] | inhibition (INH) [2] | inhibition (Canis lupus familiaris) | Kd (Endoplasmin [5]) | Kd [6] | SMILES | IC50 [3] | Ratio IC50 (Homo sapiens) | IC50 (Endoplasmin [4])
11500 nM | Not Active | 89% | – | – | COc1ccccc1-c1ccc(N[C@H]2CC[C@H](O)CC2)c(C(N)=O)c1 | – | – | –
4750 nM | Not Active | 100% | – | – | COc1cccc(-c2ccc(N[C@H]3CC[C@H](O)CC3)c(C(N)=O)c2)c1 | – | – | –
3110 nM | Not Active | 89% | – | – | CC(C)c1ccc(-c2ccc(NC3CCCC3)c(C(N)=O)c2)cc1 | – | – | –
1420 nM | Not Active | 100% | – | – | Cc1cccc(C)c1-c1ccc(N[C@H]2CC[C@H](O)CC2)c(C(N)=O)c1 | – | – | –
1160 nM | Not Active | 100% | – | – | Cc1cccc(-c2ccc(N[C@H]3CC[C@H](O)CC3)c(C(N)=O)c2)c1 | – | – | –
1110 nM | Not Active | 100% | – | – | Cc1cc(C)c(-c2ccc(N[C@H]3CC[C@H](O)CC3)c(C(N)=O)c2)c(C)c1 | – | – | –
500 nM | Not Active | 100% | – | – | COc1ccc(-c2ccc(N[C@H]3CC[C@H](O)CC3)c(C(N)=O)c2)cc1 | – | – | –
470 nM | Not Active | 100% | – | – | CC(C)c1ccc(-c2ccc(NC3CCNCC3)c(C(N)=O)c2)cc1 | – | – | –
370 nM | Not Active | 97% | – | – | CC(C)c1ccc(-c2ccc(NC3CCCCC3)c(C(N)=O)c2)cc1 | – | – | –
340 nM | Not Active | 100% | – | – | Cc1ccc(-c2ccc(N[C@H]3CC[C@H](O)CC3)c(C(N)=O)c2)cc1 | – | – | –
210 nM | Not Active | 100% | – | – | CC(C)c1ccc(-c2ccc(NC3CCN(C(=O)CN)CC3)c(C(N)=O)c2)cc1 | – | – | –
